CHO parental Ca: counter-screen: ATP calcium response change in parental CHO cells | parental CHO-K1, ATP-induced calcium, Fluo-8 fluorescence | inhibition, % at 5.6 µM | 330,000 tested, 0.63% active | AID 463079;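 active = inhibition above that plate's mean sample inhibition plus 3 SD, cut at about 26% in these data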;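 also: 0% = ATP-challenged DMSO wells and 100% = DMSO wells without ATP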
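material = parental CHO cells | also added = ATP as calcium-mobilizing challenge | dosing = single point at 5.6 µM | detection = intracellular calcium via Fluo-8 no-wash fluorescent dye | read-out = % inhibition | benchmarks = low control ATP plus DMSO, high control DMSO only | repeats = one well per compound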
OX1R antag-1: human HCRTR1 antagonism; O43613; CHO/OX1R cells, Fluo-8 calcium fluorescence, orexin A; inhibition, % at 5 µM; 330,000 tested, 0.43% active;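 active = inhibition above its plate's threshold, mean inhibition of all tested compounds on the plate plus 3 SD, cut at about 37% in these data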;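 also: 0% = orexin A challenge wells and 100% = SB-334867-A antagonist wells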
Target sequence (O43613 whole entry, looked up): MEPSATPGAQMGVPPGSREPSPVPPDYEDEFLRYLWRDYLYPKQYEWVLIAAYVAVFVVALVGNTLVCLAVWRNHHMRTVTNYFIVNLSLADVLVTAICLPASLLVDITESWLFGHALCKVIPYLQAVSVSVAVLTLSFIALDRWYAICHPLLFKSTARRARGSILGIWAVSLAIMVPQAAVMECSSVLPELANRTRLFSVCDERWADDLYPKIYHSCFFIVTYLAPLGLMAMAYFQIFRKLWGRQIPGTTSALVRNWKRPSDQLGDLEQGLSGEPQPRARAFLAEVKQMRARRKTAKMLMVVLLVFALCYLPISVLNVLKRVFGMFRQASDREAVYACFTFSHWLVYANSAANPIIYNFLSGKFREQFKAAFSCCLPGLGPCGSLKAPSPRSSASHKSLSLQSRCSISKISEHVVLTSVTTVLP
TAAR1 agonist: agonists of human TAAR1 | Q96RJ0 | CHO RD-HGA16 TAAR1, Fluo-8 calcium fluorescence; vehicle wells 0%, saturating PEA agonist 100% | activation, % at 3 µM | 360,000 tested, 0.99% active;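 active = activation above the mean activation of all test compounds in the run plus 3 SD, cut at about 38% in these data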
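Test system: RD-HGA16 (CHO) cells co-expressing Gα16 and hTAAR1 | Doses: Single dose, 3 µM | Schedule: 17-24 h seeding, 75 min 37 °C dye, 30 min RT | Evaluation: % activation from peak over basal fluorescence ratio, DMSO-to-PEA scaled | Technique: Kinetic Fluo-8 calcium fluorescence | Benchmarks: Low control DMSO, high control PEA (EC100)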
OX1R antag-2: blocks the human orexin 1 receptor. OX1R-expressing cells, FRET antagonist read-out. O43613. inhibition, % at 6.6 µM. 330,000 tested, 1.8% active. AID 485270; in the data active = inhibition mostly above about 38%, no sharp cut-off; inactive = mostly below about 40%;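 also: 0% = agonist challenge alone and 100% = reference antagonist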
TAAR1 antagonist: antagonists of human TAAR1; Q96RJ0; CHO RD-HGA16 TAAR1, Fluo-8 calcium fluorescence, antagonist; inhibition, % at 3 µM; 360,000 tested, 1.5% active;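 active = inhibition above a per-plate cutoff, the mean inhibition of test compounds on that plate plus 3 SD, cut at about 49% in these data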;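 also: 0% = DMSO plus EC80 beta-PEA response and 100% = DMSO alone without agonist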
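test system = CHO RD-HGA16 cells bearing hTAAR1 | replication = singlicate | controls = DMSO-only wells and EC80 β-PEA-stimulated wells | reagent = EC80 β-phenethylamine stimulus | read-out basis = percent inhibition of PEA-evoked calcium signal, max/basal emission ratio | schedule = seeding 17-24 h prior, 75-min 37 °C, 30-min RT dye loading | signal = kinetic Fluo-8 calcium fluorescence measurement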
Active calls of the source: *; / = no result given. Rows were chosen to be rich in hits. Some 3.9% of all compounds tested hit in one or more screens of this group.

SMILES | CHO parental Ca | OX1R antag-1 | TAAR1 agonist | OX1R antag-2 | TAAR1 antagonist
c1ccc(CNc2ncnc3sccc23)cc1 | 20 | 25 | 3 | 10 | 13
Cc1cccc(NS(=O)(=O)c2cn(C)c(=O)n(C)c2=O)c1C | -3 | -14 | 0 | -2 | -8
Brc1cc2c(cc1/C=N/Nc1nc3ccccc3s1)OCO2 | -11 | -7 | 1 | 2 | -14
COc1ccc(N2CCN(C(=O)CSc3nnc(C)c(=O)[nH]3)CC2)cc1 | 37* | -5 | 4 | -2 | -13
CNc1nc(C23CC4CC(CC(C4)C2)C3)cs1 | -14 | -20 | 12 | 5 | -28
COC(=O)[C@]12C[C@H](CC(=O)NCc3ccc(OC)c(OC)c3)C(=O)N(CCC3=CCCCC3)C1=C[C@H](C(C)(C)C)O[C@@H]2C | / | / | 0 | / | -19
O=C(CSc1ccc(S(=O)(=O)N2CCOCC2)cn1)Nc1ccc(OC(F)F)cc1 | -8 | 6 | 2 | 10 | 13
COc1cc(OC)c(C2C=CC(=O)CC2)c(OC)c1 (centres undefined) | / | / | 1 | / | -13
CC(=O)c1ccc(S(=O)(=O)NC2CCSc3ccccc32)cc1 (centres undefined) | -6 | -7 | 1 | 19 | 2
COc1ccc(CNC(=O)N2[C@H]3CC[C@@H]2C=C(c2ccc(F)cc2OCc2ccccc2)C3)cc1OC | / | / | 8 | / | 49*
Oc1ccc2ccccc2c1C=NCc1ccccc1 | -6 | -18 | 8 | 52* | -3
Cc1cc(-c2ccc(C)c(S(=O)(=O)NCc3cccc(Br)c3)c2)on1 | 3 | 9 | 0 | 38* | 26
C[n+]1ccccc1/C=C/c1ccc([N+](=O)[O-])cc1 | 1 | -6 | -1 | 36* | 5
O=C(c1ccccc1)N1CCC2CCN(CCc3ccccc3)CC21 (centres undefined) | / | / | 0 | / | -26
O=C(Nc1cccc(O)c1)c1noc2c1CCc1ccccc1-2 | -15 | 40 | 13 | 37* | 21
COc1ccc(/C=C2/CCC(CN3CCOCC3)C2=O)cc1 (centres undefined) | / | / | 9 | / | 35
O=C(Cc1ccc(NC(=O)C2CCCN(C(=O)c3ccccc3)C2)cc1)Nc1cccc(C(=O)N2CCCC2)c1 (centres undefined) | / | / | 3 | / | -27
COCCNS(=O)(=O)c1ccc2c(c1)C(=O)c1cc(S(=O)(=O)NCCOC)ccc1-2 | 2 | -3 | 4 | 66* | 2
CCOC(=O)[C@@H]1[C@H]2COc3ccccc3[C@H]2N2C(=O)N(c3ccc(C(F)(F)F)cc3)C(=O)[C@]12C | 46* | -16 | 8 | 6 | 3
Nc1ccc(F)c(CN2CCN(c3ncc(Cc4ccccc4)cn3)CC2)c1 | / | / | 6 | / | -11
OC(CNCC(c1ccc(Cl)cc1Cl)c1c[nH]c2ccccc12)c1ccccc1 (centres undefined) | 33* | 17 | 30 | 3 | 24
Cc1nnc(-n2cccc2)s1 | / | / | 1 | / | 3
CC1(C)CC[C@]2(C(=O)O)[C@H](O)C[C@]3(C)C(=CCC4[C@@]5(C)C[C@H](O)[C@H](O)[C@@](C)(CO)C5CC[C@]43C)[C@@H]2C1 (some centres undefined) | 74* | 24 | 1 | 7 | -22
O=C(Nc1ccc(F)c(Cl)c1)c1cc(C2CCCN(C(=O)c3cccs3)C2)on1 (centres undefined) | / | / | 3 | / | 18
COc1ncc(-c2ccc(N3C(c4ccsc4)=Cc4ccccc4C3CC(C)=O)cc2)cn1 (centres undefined) | / | / | 2 | / | -21
SMILES | CHO parental Ca | OX1R antag-1 | TAAR1 agonist | OX1R antag-2 | TAAR1 antagonist
CCOc1cc(CN2CCCC(N3CCc4ccccc4C3)C2)ccc1O (centres undefined) | / | / | 3 | / | -5
COCCN1C(=O)/C(=C/c2ccc(N3CCCC3)cc2)SC1=S | 42* | 50* | 52* | 13 | 50*
O=C(C1CCN(S(=O)(=O)c2cccc3nsnc23)CC1)N1CCCCC1 | -2 | -14 | 2 | 44* | 2
O=C(NNC(=O)c1cc2ccccc2oc1=O)c1ccccc1[N+](=O)[O-] | -4 | -11 | 2 | 77* | -9
O=C(Nc1ccc(C(=O)N2CCOCC2)cc1)c1cc(-c2cccnc2)nc2ccc(Br)cc12 | -3 | -10 | 20 | 5 | 53*
CN(C)S(=O)(=O)c1cccc(COC(=O)c2ccc(Cl)cc2O)c1 | 48* | 33 | 2 | 34 | 8
Cc1ccsc1C(=O)OCC(=O)Nc1sccc1C(N)=O | -11 | -20 | 42* | 47 | 24
O=C(Nc1ccc2c(c1)OCO2)c1cnn2c1NC(c1ccco1)CC2C(F)(F)F (centres undefined) | 47* | -18 | 7 | 15 | -2
O=S(=O)(NCc1csc(-c2cccnc2)n1)c1ccc(Br)cc1 | -20 | -11 | 1 | 38* | -28
CCCc1cc(C(=O)Nc2ccc(C(=O)c3ccc(F)cc3)cc2)n(C)n1 | -2 | 19 | / | 18 | /
CSCCC(NS(=O)(=O)c1ccc(Cl)cc1)C(=O)OCc1cccc(Cl)c1 (centres undefined) | 41* | -12 | 1 | 12 | 18
Cc1ccsc1C(=O)OCC(=O)NCCNC(=O)COC(=O)c1sccc1C | -16 | -14 | 2 | 22 | -9
COc1cc(/C=C/C(=O)OCC(=O)NNC(=O)c2cc(Cl)ccc2OC)ccc1O | -11 | -17 | 1 | 3 | 20
Cc1nn2c(-c3ccccc3)nnc2c2ccccc12 | -18 | -13 | -1 | 64* | 6
CC(C(=O)NCc1ccc(Cl)cc1)n1cccc1C(=O)c1ccccc1 (centres undefined) | -21 | -2 | 4 | 18 | -21
O=C(c1ccc(COc2ccccc2Cl)o1)N1CCN(Cc2ccc3c(c2)OCO3)CC1 | -16 | -24 | 9 | 16 | 30
CCCC(=O)NC(=S)Nc1cccc(NC(=O)c2ccc(Cl)cc2Cl)c1 | 4 | 9 | 11 | 27 | 56*
CCNC(=O)COC(=O)CNC(=O)c1cc(Cl)cc([N+](=O)[O-])c1 | -7 | -12 | 6 | 41* | -25
O=C(NCCNC(=O)c1cc(Cl)ccc1Cl)c1cnccn1 | -11 | -6 | 1 | 34 | 1
COc1ccc(Cc2nc(-c3ccc(NC(=O)c4cccnc4)cc3)no2)cc1 | 11 | 1 | 55* | 22 | 40
FC(F)Sc1ccc(NC(=S)NC(c2ccccc2)c2ccccc2)cc1 | 39* | 23 | 15 | 41* | 11
Cc1[nH]c2ccccc2c1C(=O)CSc1nc2ccccc2c(=O)n1CCCN1CCOCC1 | 8 | -5 | 48* | 22 | 71*
CCN(CC(=O)Nc1ccccc1C(F)(F)F)C(=O)c1ccc2c(c1)NC(=O)C(C)S2 (centres undefined) | / | / | 8 | / | -8
COCCNC(=O)C(c1ccc(C)o1)N(Cc1ccc(OC)cc1)C(=O)Cn1nnc2ccccc21 (centres undefined) | -10 | -14 | 41* | 21 | 31
Cc1ccc(NC(=O)c2cccc(S(=O)(=O)Nc3c(C)n(C)n(-c4ccccc4)c3=O)c2)cc1C | / | / | 4 | / | -6
